For data set [1], the system named is GFP reporter strain of Mtb (Mtb pMSp12: GFP). The data set is classed as cell-based, Mycobacterium tuberculosis.
The subject of data set [2] is Vero cell line. The data set can be described thus: MTT cytotoxicity assay, Vero cells. Particulars: 48 h. The data set is classed as cell-based. In outline:
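Vero cells plated at 3.0 × 10³ cells/well, 24 h at 37 °C, 5% CO2. Then 48 h exposure to test compound at 1, 5 or 10 µM in 0.15% DMSO, triplicate technical repeats. Positive control was 0.2% Triton X-100 for 15 min. Cells PBS-rinsed, MTT 0.5 mg/ml final for 4 h, formazan dissolved in DMSO. Absorbance 560 nm against 630 nm background; survival vs untreated cells; SD, n = 3.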
For orientation: Formazan colour is commonly taken as a measure of viable cells.

Data set [3] relates to BJ-5ta (hTERT immortalized Human skin fibroblasts). The data set is described as follows: MTT cytotoxicity assay, BJ-5ta cells. The data set is classed as cell-based. Particulars: BJ-5ta, 48 h, MTT. The procedure, abridged: (§1)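 BJ-5ta fibroblasts seeded at 1.8 × 10⁴ cells/well, 24 h at 37 °C, 5% CO2. Then exposed 48 h to test compound at 1, 5 or 10 µM in 0.15% DMSO, 3 technical repeats. Dead-cell control was 0.2% Triton X-100 for 15 min. After PBS rinses, MTT 0.5 mg/ml final for 4 h, formazan dissolved in DMSO. A560 minus A630, DMSO-blank-corrected, % of untreated cells; mean ± SD.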

Data set [4] can be described thus: MTT cytotoxicity assay, BJ-5ta cells. It is filed as cell-based, Human. Particulars: human, BJ-5ta cells (hTERT immortalized human skin fibroblasts). In outline: as §1
Data set [5] has as its system H37Rv strain of Mtb. Particulars: H37Rv strain of Mtb in vitro; cited from earlier work.

≈ marks a conversion by molar mass, not a printed value. Where “and” joins values, the source holds several entries; their conditions need not be identical. Equal values may be shown once. Entries after “also recorded” stand apart in the source; their conditions may differ. Read-outs that look alike come from different tables or passages of the source.

In the case of `c1ccc(Nc2ncnc3[nH]ccc23)cc1` [Compound 1, N-phenyl-7H-pyrrolo[2,3-d]pyrimidin-4-amine], in data set [1], the MIC90 is on record as 62.5 µM (≈ 13.1 µg/mL). Still for that read-out and setting: the value for `Fc1cccc(Nc2ncnc3[nH]ccc23)c1` [Compound 3, N-(3-fluorophenyl)-7H-pyrrolo[2,3-d]pyrimidin-4-amine] was more than 125 µM. For the compound `Brc1ccc(Nc2ncnc3[nH]ccc23)cc1` [Compound 10, N-(4-bromophenyl)-7H-pyrrolo[2,3-d]pyrimidin-4-amine], the MIC90 in data set [1] was 3.9 µM and 3.90 µM. On to `c1ccc(Oc2ccc(Nc3ncnc4[nH]ccc34)cc2)cc1` [Compound 11, N-(4-phenoxyphenyl)-7H-pyrrolo[2,3-d]pyrimidin-4-amine], for which the “Cytotoxicity (in words)” value in data set [2] is given as “no potential cytotoxicity risk”; in data set [2] (listed as N-(4-phenoxy phenyl)-7H-pyrrolo[2,3-d]pyrimidin-4-amine) it was “non-cytotoxic”; in data set [3], “weakly cytotoxic; also recorded: weak cytotoxicity”. Further, in data set [2] (highest concentration tested (1, 5, 10 µM tested)), the Cell viability reduction result is given as “no cell viability reduction observed”. Also, the MIC90 is reported as 0.488 µM (≈ 0.148 µg/mL) in data set [1] and 0.488 in data set [1] ([…], no unit printed in the conclusion). The viability at 48 h, 1 µM in data set [4] came out at 115%.

As for `c1nc(Nc2ccc(N3CCOCC3)cc2)c2cc[nH]c2n1` [Compound 15, N-(4-morpholinophenyl)-7H-pyrrolo[2,3-d]pyrimidin-4-amine], the MIC90 in data set [1] is 3.906 µM and 3.90 µM. Still for that read-out and setting: the value for `c1ccc(CCCNc2ncnc3[nH]ccc23)cc1` [Compound 22, N-(3-phenylpropyl)-7H-pyrrolo[2,3-d]pyrimidin-4-amine] was 14.45 µM (≈ 3.65 µg/mL). `c1ccc(CCCCNc2ncnc3[nH]ccc23)cc1` [Compound 23, N-(4-phenylbutyl)-7H-pyrrolo[2,3-d]pyrimidin-4-amine]: in data set [1], the MIC90 is 3.713 µM and 3.71 µM. Take `OCCNCCNc1ncnc2[nH]ccc12` [Compound 26, 2-((2-((7H-pyrrolo[2,3-d]pyrimidin-4-yl)amino)ethyl)amino)ethan-1-ol]: the MIC90 in data set [1] came out at 125 µM (≈ 27.7 µg/mL). On to `CC(C)OCCCNc1ncnc2[nH]ccc12` [Compound 27, N-(3-isopropoxypropyl)-7H-pyrrolo[2,3-d]pyrimidin-4-amine], for which the MIC90 in data set [1] is on record as 125 µM (≈ 29.3 µg/mL). Consider `CO[C@H]1/C=C/O[C@@]2(C)Oc3c(C)c(O)c4c(O)c(c(/C=N/N5CCN(C)CC5)c(O)c4c3C2=O)NC(=O)/C(C)=C\C=C\[C@H](C)[C@H](O)[C@@H](C)[C@@H](O)[C@@H](C)[C@H](OC(C)=O)[C@@H]1C` [RF, rifampicin], for which the MIC in data set [5] is recorded as 0.09 µM (≈ 0.0741 µg/mL). “N-(2-methoxy-4-nitrophenyl)-7H-pyrrolo[2,3-d]pyrimidin-4-amine [Compound 14]” had an MIC90 in data set [1] of more than 125 µM. On the same count and under the same terms, the value for “N-(3-(trifluoromethyl)phenyl)-7,7a-dihydro-1H-pyrrolo[2,3-d]pyrimidin-4-amine [Compound 4]” was 62.5 µM. Same read-out and setting: the value for “N-(3-morpholinopropyl)-7H-pyrrolo[2,3-d]pyrimidin-4-amine [Compound 28]” was 125 µM; that for “N-(3-nitrophenyl)-7H-pyrrolo[2,3-d]pyrimidin-4-amine [Compound 13]” was 62.5 µM.

In general, viability refers to a read-out of living cells in per cent, often relative to untreated cells. What is called MIC is the lowest concentration found to suppress growth.

The values above are taken from publication PMC9124159 (Molecular Diversity, 2022).
